Reference: ChEMBL document CHEMBL1141116, “Synthesis and structure-activity relationship of the first nonpeptidergic inverse agonists for the human cytomegalovirus encoded chemokine receptor US28” (J Med Chem, 2005)

Legend:
[1] = target: T1, G-protein coupled receptor homolog US28 (Human cytomegalovirus (strain AD169) (HHV-5) (Human herpesvirus 5), UniProt P69332); assay: Inhibitory concentration against chemokine receptor US28 expressed in COS-7 cells using [125I]-CCL5; type: cell-based, Human betaherpesvirus 5
T1 sequence (P69332 whole entry): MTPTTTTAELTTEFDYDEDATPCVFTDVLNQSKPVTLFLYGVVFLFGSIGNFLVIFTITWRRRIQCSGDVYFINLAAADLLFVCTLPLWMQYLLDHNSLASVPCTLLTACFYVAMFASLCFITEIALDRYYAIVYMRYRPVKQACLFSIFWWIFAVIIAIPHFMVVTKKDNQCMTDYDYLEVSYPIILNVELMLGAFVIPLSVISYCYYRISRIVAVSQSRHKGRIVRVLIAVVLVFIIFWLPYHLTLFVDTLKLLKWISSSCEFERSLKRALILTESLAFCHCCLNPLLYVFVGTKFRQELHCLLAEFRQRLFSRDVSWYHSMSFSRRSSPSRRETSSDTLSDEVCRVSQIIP
Summary of the method: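 Whole US28-transfected COS-7 cells, 48 h post-transfection, incubated 3 h at 4 °C with 0.3 nM [125I]CCL5 in 50 mM Hepes pH 7.4, 1 mM CaCl2, 5 mM MgCl2, 0.5% BSA ± varying compound concentrations. Four washes at 4 °C with buffer plus 0.5 M NaCl; nonspecific binding with 0.1 μM unlabeled CCL5. IC50 as mean, interval from ≥3 experiments unless noted.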

[2] = target: T1, G-protein coupled receptor homolog US28; assay: Effective concentration against US28-mediated inositol phosphate production in COS-7 cells; type: functional, cell-based
Summary of the method: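 COS-7 cells transiently transfected (DEAE-dextran, 2 μg DNA per million cells, pcDEF3-US28); 24 h post-transfection labeled overnight with 2 μCi/ml myo-[2-3H]inositol in inositol-free medium. After 10 min wash, 2 h incubation in DMEM with 25 mM HEPES pH 7.4 and 20 mM LiCl ± varying compound concentrations; stopped with cold 10 mM formic acid, [3H]inositol phosphates isolated by anion exchange, scintillation counted. EC50 as mean, interval from ≥3 experiments.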

SMILES	IC50 [1]	EC50 [2]
OC1(c2ccc(Cl)cc2)CCN(CCCCc2ccccc2)CC1	14.8 µM	–
COc1ccc(C2(O)CCN(CCCC(C#N)(c3ccccc3)c3ccccc3)CC2)cc1	72.4 µM	28.8 µM
N#CC(CCCN1CCC(O)(c2ccccc2)CC1)(c1ccccc1)c1ccccc1	35.5 µM	28.2 µM
N#CC(CCCN1CCN(c2ccc(Cl)cc2)CC1)(c1ccccc1)c1ccccc1	> 100 µM	> 100 µM
OC1(c2ccc(Cl)cc2)CCN(CCCOc2ccccc2)CC1	61.7 µM	–
Cc1ccc(C2(O)CCN(CCCC(C#N)(c3ccccc3)c3ccccc3)CC2)cc1	60.3 µM	–
N#CC(CCCN1CCC(O)(c2ccc(Br)cc2)CC1)(c1ccccc1)c1ccccc1	19.5 µM	–
N#CC(CCCN1CCC(O)CC1)(c1ccccc1)c1ccccc1	> 100 µM	> 100 µM
COc1ccc(C(CCCN2CCC(O)(c3ccc(Cl)cc3)CC2)c2ccccc2)cc1 (configuration not stated)	15.5 µM	–
CCOC(=O)C1CCN(CCCC(C#N)(c2ccccc2)c2ccccc2)CC1	34.7 µM	> 100 µM
N#CC(CCCN1CCC(O)(c2ccc(Cl)c(Cl)c2)CC1)(c1ccccc1)c1ccccc1	38 µM	–
OC1(c2ccc(Cl)cc2)CCN(CCCC(c2ccccc2)c2ccc(Cl)c(Cl)c2)CC1 (configuration not stated)	15.8 µM	–
N#CC(CCCN1CCC(C(=O)O)CC1)(c1ccccc1)c1ccccc1	> 100 µM	> 100 µM
N#CC1(c2ccccc2)CCN(CCCC(C#N)(c2ccccc2)c2ccccc2)CC1	> 100 µM	> 100 µM
N#CC(CCCN1CCC(c2ccc(Cl)cc2)CC1)(c1ccccc1)c1ccccc1	–	13.8 µM
Cc1ccccc1C(CCCN1CCC(O)(c2ccc(Cl)cc2)CC1)c1ccccc1 (configuration not stated)	5.5 µM	9.8 µM
OC1(c2ccc(Cl)cc2)CCN(CCCC(c2ccccc2)c2ccc(Cl)cc2)CC1 (configuration not stated)	17 µM	–

SMILES	IC50 [1]	EC50 [2]
N#CC(CCCN1CCC(O)(Cc2ccccc2)CC1)(c1ccccc1)c1ccccc1	63.1 µM	–
OC1(c2ccc(Cl)cc2)CCN(CCCC(c2ccccc2)c2ccccc2)CC1	6.5 µM	4.2 µM
N#CC(CCCN1CCC(C(N)=O)CC1)(c1ccccc1)c1ccccc1	> 100 µM	> 100 µM
OC1(c2ccc(Cl)cc2)CCN(CCCC(c2ccc(Cl)cc2)c2ccc(-c3ccccc3)cc2)CC1 (configuration not stated)	> 100 µM	> 100 µM
N#CC(CCCN1CCC(=C(c2ccccc2)c2ccccc2)CC1)(c1ccccc1)c1ccccc1	> 100 µM	> 100 µM
O=C(CCCN1CCC(O)(c2ccc(Cl)cc2)CC1)c1ccccc1	> 100 µM	–
C[N+]1(CCCC(C#N)(c2ccccc2)c2ccccc2)CCC(O)(c2ccc(Cl)cc2)CC1 (configuration not stated)	> 100 µM	> 100 µM
Cc1ccc(C(CCCN2CCC(O)(c3ccc(Cl)cc3)CC2)c2ccccc2)cc1 (configuration not stated)	30.9 µM	11.5 µM
N#CC(CCCN1CC=C(c2ccc(Cl)cc2)CC1)(c1ccccc1)c1ccccc1	> 100 µM	> 100 µM
N#CC(CCCN1CCC(O)(c2ccc(Cl)c(C(F)(F)F)c2)CC1)(c1ccccc1)c1ccccc1	45.7 µM	–
OC(CCCN1CCC(O)(c2ccc(Cl)cc2)CC1)c1ccccc1 (configuration not stated)	> 100 µM	> 100 µM
CC1(O)CCN(CCCC(C#N)(c2ccccc2)c2ccccc2)CC1	> 100 µM	> 100 µM
OC1(c2ccc(Cl)cc2)CCN(CCCC(c2ccc(Cl)cc2)c2ccc(Cl)cc2)CC1	17.4 µM	–
Cc1cccc(C(CCCN2CCC(O)(c3ccc(Cl)cc3)CC2)c2ccccc2)c1 (configuration not stated)	11.5 µM	–
CCCCC1(O)CCN(CCCC(C#N)(c2ccccc2)c2ccccc2)CC1	> 100 µM	> 100 µM
N#CC(CCCN1CCC(O)(c2ccc(Cl)cc2)CC1)(c1ccccc1)c1ccccc1 [BERLEX COMPOUND]	9.3 µM	3.2 µM
